Results collected from several papers.
Protocols differ between the studies behind these lines.
Target: Serine/threonine-protein kinase PRP4 homolog (PRPF4B, Homo sapiens, UniProt Q13523)

O=c1nc(-c2ccccn2)sc2ccccc12 gave a remaining binding of 71% (binding; competition with immobilised ligand; 1 µM).
For N[C@@H]1CCN(c2nccc(-c3cnn4ncccc34)n2)C1, the remaining binding was 100% (binding; 1 µM).
The remaining binding of COc1ncc2cc3ccccc3nc2c1C#N is reported as 100% (cell-free assay; competition with immobilised ligand; 5 µM).
For COc1ccnn2ncc(-c3ccnc(N(C)C)n3)c12, the remaining binding was 69% (binding; 1 µM).
The remaining binding of O=C(NCCCN1CCOCC1)c1ccc(Nc2nccc(-c3cc4ccccc4s3)n2)cc1 is reported as 6.8% (binding; competition with immobilised ligand; 1 µM).
With CN(CCCC(F)(F)F)c1nccc(-c2cnn3ncccc23)n1 the remaining binding was 100% (binding; 1 µM).
For C=CC(=O)N1CCC(C(=O)NCC(=O)N2CCN(c3nc(-c4cnc(N)nc4C(F)F)nc(N4CCOCC4)n3)CC2)CC1, the remaining binding was 100% (binding; competition with immobilised ligand; 1 µM).
The remaining binding of COc1cnc(Nc2cccc(S(N)(=O)=O)c2)nc1N1CCN(c2ccccc2)CC1 is reported as 90% (binding; competition with immobilised ligand; 1 µM).
CN(C)c1nccc(-c2cnn3ncccc23)n1 gave a remaining binding of 86% (binding; 1 µM).
For Cc1noc([C@H]2C[C@@H](c3ccc(C(F)(F)F)cc3)CN(C(=O)N3CCS(=O)(=O)C3)C2)n1, the remaining binding was 72% (cell-free assay; competition with immobilised ligand; 1 µM).
The remaining binding of c1cncc(-c2cccc(Nc3nccc(NC4CCCCC4)n3)c2)c1 is reported as 100% (binding; competition with immobilised ligand; 10 µM).
Cc1cnn2ncc(-c3ccnc(N(C)C)n3)c2c1 gave a remaining binding of 94% (binding; 1 µM).
With CC(=O)N1CCC(c2ccc(C(=O)NC(=N)N)cc2C(F)(F)F)CC1 the remaining binding was 78% (cell-free assay; competition with immobilised ligand; 1 µM).
With O=C(NCC1CCOCC1)c1n[nH]cc1NC(=O)c1c(F)cccc1F the remaining binding was 100% (binding; competition with immobilised ligand; 1 µM).
For Cc1c(NC(=O)c2cc(C(N)=O)nc3cc(F)ccc23)c(C(F)(F)F)nn1Cc1ccc(C(C)(C)C)cc1, the remaining binding was 73% (cell-free assay; competition with immobilised ligand; 1 µM).
With Cc1nn(C)cc1-c1nc2c(N3CCN(Cc4ccc(Cl)cc4)CC3)c(Cl)cnc2[nH]1 the remaining binding was 100% (binding; competition with immobilised ligand; 1 µM).
For C[C@@H]1CCN(c2nccc(-c3cnn4ncccc34)n2)C1, the remaining binding was 64% (binding; 1 µM).
With FC(F)(F)Oc1cccc(-c2cnc3ccc(-c4ccncc4)nn23)c1 the remaining binding was 71% (cell-free assay; competition with immobilised ligand; 5 µM).
For Cc1nccc(COC(=O)N2C[C@@H]3[C@@H](CNC(=O)c4ccc5[nH]nnc5c4)[C@@H]3C2)n1, the remaining binding was 95% (cell-free assay; competition with immobilised ligand; 1 µM).
O=C(c1ccc(Nc2nccc(-c3cc4ccccc4s3)n2)cc1)N1CCC(N2CCCC2)CC1 gave a remaining binding of 6.3% (binding; competition with immobilised ligand; 1 µM).
The remaining binding of C[C@@H]1CN(c2cc(-c3nn(C)c4ccc(OC5(C)CC5)cc34)ncn2)C[C@H](C)O1 is reported as 100% (cell-free assay; competition with immobilised ligand; 1 µM).
The remaining binding of O=C(NCCCN1CCOCC1)c1ccc(Nc2ncc(Cl)c(-c3ccc(Cl)s3)n2)cc1 is reported as 22% (binding; competition with immobilised ligand; 1 µM).
